These results are taken from ChEMBL document CHEMBL3414544, “PAINS in the assay: chemical mechanisms of assay interference and promiscuous enzymatic inhibition observed during a sulfhydryl-scavenging HTS” (J Med Chem, 2015).

In general, IC50 refers to the point on the concentration scale where inhibition reaches its midpoint.

Activity calls are given as the source filed them.

Series [1] in a line: Fluorescence quenching in HTS buffer with […] CoA assessed as fluorescence signal reduction at 10 uM after 10 mins. The format is physicochemical.
Series [2] concerns the target T1, Histone acetyltransferase RTT109 (Saccharomyces cerevisiae (strain ATCC 204508 / S288c) (Baker's yeast)) (UniProt Q07794).
T1 sequence (whole entry): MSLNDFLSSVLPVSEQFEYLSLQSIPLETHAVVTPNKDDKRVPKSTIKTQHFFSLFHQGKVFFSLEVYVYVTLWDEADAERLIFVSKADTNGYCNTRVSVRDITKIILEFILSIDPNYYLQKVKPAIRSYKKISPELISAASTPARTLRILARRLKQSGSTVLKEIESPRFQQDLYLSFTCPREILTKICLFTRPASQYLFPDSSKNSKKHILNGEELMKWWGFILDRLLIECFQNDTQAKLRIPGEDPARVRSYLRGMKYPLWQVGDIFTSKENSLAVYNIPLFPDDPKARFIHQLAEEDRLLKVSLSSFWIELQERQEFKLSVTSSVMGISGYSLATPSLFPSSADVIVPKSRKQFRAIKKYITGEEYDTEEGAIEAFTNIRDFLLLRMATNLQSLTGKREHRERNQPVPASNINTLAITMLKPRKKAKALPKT
The series is described as follows: Inhibition of Vps75-stimulated recombinant Saccharomyces cerevisiae histone acetyltransferase Rtt109 assessed as H3K56 acetylated product at […] after 45 mins by Slot bolt inhibiton assay.

In series [3] the target is Histone acetyltransferase GCN5 (Saccharomyces cerevisiae S288c, UniProt Q03330). As to the kind of experiment: Inhibition of yeast histone acetyltransferase Gcn5-Ada2-Ada3 complex using tetramer and [3H]-acetyl-CoA assessed as acetate incorporation after 30 mins by liquid scintillation counting. Conditions: read-out: IC50.
A short description of series [4]: Fluorescence quenching assessed as fluorescence signal reduction at 10 uM after 10 mins. The format is physicochemical. In a few lines:
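CPM (20 μM final) and CoA (5 μM final) reacted to completion in assay buffer (stable plateau, usually ~5 min); adduct solution added to wells preplated with compound; shaken 5 min, equilibrated 5 min at room temperature; fluorescence intensity read as percent signal reduction versus DMSO controls. Flagged as quencher at >20% signal reduction at 10 μM final compound.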

Series [5] addresses T1, Histone acetyltransferase RTT109 (Saccharomyces cerevisiae (strain ATCC 204508 / S288c) (Baker's yeast)). As to the kind of experiment: Inhibition of Vps75-stimulated recombinant Saccharomyces cerevisiae histone acetyltransferase Rtt109 using [3H]-acetyl-CoA assessed as acetate incorporation […] by liquid scintillation counting in presence of 1 mM DTT.
Series [6] can be described thus: Fluorescence quenching in HTS buffer with 20 uM 7-diethylamino-3-(4'-maleimidyl-phenyl)-4-methylcoumarin assessed as fluorescence signal reduction at 10 uM after 10 mins. It is filed as physicochemical.
For series [7], the target named is T2, Histone acetyltransferase p300 (Homo sapiens, UniProt Q09472). The series is described as follows: Inhibition of recombinant histone acetyltransferase p300 (unknown origin) using dH3-H4 tetramer and [3H]-acetyl-CoA assessed as acetate incorporation after 5 mins by liquid scintillation counting in presence of 1 mM DTT.
In series [8] the target is T1, Histone acetyltransferase RTT109 (Saccharomyces cerevisiae (strain ATCC 204508 / S288c) (Baker's yeast)). As to the kind of experiment: Inhibition of Vps75-stimulated recombinant Saccharomyces cerevisiae histone acetyltransferase Rtt109 assessed as H3K27 acetylated product at […] after 45 mins by Slot bolt inhibiton assay.
In series [9] the target is Histone acetyltransferase GCN5 (Saccharomyces cerevisiae S288c) (UniProt Q03330). The series is described as follows: Inhibition of yeast histone acetyltransferase Gcn5-Ada2-Ada3 complex using tetramer and [3H]-acetyl-CoA assessed as acetate incorporation […] by liquid scintillation counting in presence of 1 mM DTT.
The nature of series [10]: Fluorescence quenching in HTS buffer assessed as fluorescence signal reduction at 10 uM after 10 mins. It is filed as physicochemical.
The target of series [11] is T2, Histone acetyltransferase p300. As to the kind of experiment: Inhibition of recombinant histone acetyltransferase p300 (unknown origin) using dH3-H4 tetramer and [3H]-acetyl-CoA assessed as acetate incorporation […] by liquid scintillation counting. The note with it: read-out: IC50.
The target in series [12] is T3, Histone acetyltransferase RTT109 (Saccharomyces cerevisiae (strain ATCC 204508 / S288c) (Baker's yeast), UniProt Q07794).
T3 sequence (Q07794 whole entry): T1 sequence (whole entry)
As to the kind of experiment: Inhibition of Vps75-stimulated recombinant Saccharomyces cerevisiae histone acetyltransferase Rtt109 using Asf1-dH3-H4 as substrate assessed as coenzyme A production after 45 mins by CPM based HTS assay. The note with it: read-out: IC50. In a few lines: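 Recombinant Rtt109–Vps75 at 50 nM, with Asf1–dH3–H4 as substrate and acetyl-CoA as acetyl donor. Buffer contained freshly prepared 0.01% Triton X-100. The CoA product was detected by fluorescence of its CPM adduct. Plates had Z′ ≥0.5. IC50 came from a four-parameter variable-slope fit.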

T2 sequence (Q09472 whole entry): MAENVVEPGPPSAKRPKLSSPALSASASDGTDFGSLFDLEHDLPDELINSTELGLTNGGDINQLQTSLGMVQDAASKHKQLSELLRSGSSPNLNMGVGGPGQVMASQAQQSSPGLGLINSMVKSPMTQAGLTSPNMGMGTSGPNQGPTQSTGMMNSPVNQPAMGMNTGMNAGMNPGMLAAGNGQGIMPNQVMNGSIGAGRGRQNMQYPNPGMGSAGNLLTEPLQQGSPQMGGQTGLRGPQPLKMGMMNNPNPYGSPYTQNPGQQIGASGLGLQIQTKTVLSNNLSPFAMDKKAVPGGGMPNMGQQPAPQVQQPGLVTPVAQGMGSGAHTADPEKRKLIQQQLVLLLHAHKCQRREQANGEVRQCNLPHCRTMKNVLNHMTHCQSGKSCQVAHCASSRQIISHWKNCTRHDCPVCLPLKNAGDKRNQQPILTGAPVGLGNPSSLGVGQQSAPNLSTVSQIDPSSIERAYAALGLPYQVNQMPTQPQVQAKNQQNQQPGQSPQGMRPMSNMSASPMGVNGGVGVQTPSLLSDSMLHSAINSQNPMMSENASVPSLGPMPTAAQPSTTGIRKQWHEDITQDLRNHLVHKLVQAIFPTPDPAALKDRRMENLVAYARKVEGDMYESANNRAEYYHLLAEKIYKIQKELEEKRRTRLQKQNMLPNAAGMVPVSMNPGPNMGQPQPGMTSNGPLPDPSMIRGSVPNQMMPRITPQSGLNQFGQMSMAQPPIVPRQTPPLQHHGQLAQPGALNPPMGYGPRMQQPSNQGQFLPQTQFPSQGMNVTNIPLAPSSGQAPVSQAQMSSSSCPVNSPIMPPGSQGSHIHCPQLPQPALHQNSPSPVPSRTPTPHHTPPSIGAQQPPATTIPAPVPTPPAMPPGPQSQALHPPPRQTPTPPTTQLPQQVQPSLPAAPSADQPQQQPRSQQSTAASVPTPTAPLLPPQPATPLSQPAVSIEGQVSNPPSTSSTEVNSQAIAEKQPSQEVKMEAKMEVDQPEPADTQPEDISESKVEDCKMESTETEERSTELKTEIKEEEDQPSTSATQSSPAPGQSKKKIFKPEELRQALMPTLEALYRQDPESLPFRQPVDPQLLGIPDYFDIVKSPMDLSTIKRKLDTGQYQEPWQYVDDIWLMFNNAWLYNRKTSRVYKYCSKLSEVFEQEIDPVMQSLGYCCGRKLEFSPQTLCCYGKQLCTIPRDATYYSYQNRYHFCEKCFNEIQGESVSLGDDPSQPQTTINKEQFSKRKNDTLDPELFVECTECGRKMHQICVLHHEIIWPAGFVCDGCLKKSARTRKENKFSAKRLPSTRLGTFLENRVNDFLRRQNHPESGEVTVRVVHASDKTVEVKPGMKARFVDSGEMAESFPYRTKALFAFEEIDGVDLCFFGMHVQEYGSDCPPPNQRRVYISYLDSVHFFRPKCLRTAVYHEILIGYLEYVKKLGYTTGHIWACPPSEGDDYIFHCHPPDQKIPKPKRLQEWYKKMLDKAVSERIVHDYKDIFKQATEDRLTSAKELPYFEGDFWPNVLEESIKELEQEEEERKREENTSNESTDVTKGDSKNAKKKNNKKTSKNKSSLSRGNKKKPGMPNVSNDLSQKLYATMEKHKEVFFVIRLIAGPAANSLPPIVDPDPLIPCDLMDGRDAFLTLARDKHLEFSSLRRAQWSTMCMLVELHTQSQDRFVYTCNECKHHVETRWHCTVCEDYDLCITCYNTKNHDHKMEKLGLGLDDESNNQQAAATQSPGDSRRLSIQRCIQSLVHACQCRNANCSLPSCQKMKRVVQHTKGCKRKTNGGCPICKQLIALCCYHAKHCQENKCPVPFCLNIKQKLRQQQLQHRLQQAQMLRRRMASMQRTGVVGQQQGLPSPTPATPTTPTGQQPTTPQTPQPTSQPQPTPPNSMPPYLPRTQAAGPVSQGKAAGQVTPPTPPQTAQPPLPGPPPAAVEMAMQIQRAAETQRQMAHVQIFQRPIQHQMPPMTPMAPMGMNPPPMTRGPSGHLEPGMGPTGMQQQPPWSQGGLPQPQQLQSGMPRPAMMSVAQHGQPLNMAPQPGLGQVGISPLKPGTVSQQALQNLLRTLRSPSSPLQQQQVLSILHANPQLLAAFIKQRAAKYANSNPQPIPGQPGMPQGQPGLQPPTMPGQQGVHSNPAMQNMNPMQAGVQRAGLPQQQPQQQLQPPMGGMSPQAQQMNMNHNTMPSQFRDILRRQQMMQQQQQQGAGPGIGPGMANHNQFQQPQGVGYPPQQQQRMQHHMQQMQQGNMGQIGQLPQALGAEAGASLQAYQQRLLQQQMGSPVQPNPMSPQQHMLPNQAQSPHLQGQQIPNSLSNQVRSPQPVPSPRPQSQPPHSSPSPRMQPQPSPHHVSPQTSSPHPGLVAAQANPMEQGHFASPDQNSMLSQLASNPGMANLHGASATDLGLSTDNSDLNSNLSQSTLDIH
Chain of Histone acetyltransferase GCN5 (Saccharomyces cerevisiae S288c) (Q03330 whole entry): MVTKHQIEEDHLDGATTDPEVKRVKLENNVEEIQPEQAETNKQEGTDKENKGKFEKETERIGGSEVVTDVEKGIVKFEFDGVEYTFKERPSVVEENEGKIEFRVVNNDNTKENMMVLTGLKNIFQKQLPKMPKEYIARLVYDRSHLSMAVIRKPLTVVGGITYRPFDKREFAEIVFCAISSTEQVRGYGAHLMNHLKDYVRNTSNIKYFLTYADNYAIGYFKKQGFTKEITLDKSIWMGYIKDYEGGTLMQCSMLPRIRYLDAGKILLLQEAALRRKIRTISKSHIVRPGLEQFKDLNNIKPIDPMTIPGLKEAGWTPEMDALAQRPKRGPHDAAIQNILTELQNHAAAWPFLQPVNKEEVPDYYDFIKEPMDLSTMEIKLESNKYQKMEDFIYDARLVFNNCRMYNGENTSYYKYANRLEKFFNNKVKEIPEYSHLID
Chain of Histone acetyltransferase GCN5 (Q03330 whole entry): as above

In the case of `O=S1(=O)C=C(Sc2nnnn2-c2ccccc2)c2ccccc21`, the Activity entry in series [1], in series [4], in [6] and in [10] was “Not Active” in each case. Further, the result in [2], in series [5], in series [7], in series [8] and in series [9] was Active. Moreover, the IC50 in [3] was 20 µM.

As for `C=C(C)[C@@H](CC=C(C)C)C[C@@]12C[C@@H](CC=C(C)C)C(C)(C)[C@@](CC=C(C)C)(C(=O)C(C(=O)c3ccc(O)c(O)c3)=C1O)C2=O` [GARCINOL], the IC50 worked out at 2.6 µM in [3] and 1.7 µM in [11]. Also, the outcome in series [5], in series [7] and in series [9] was inactive.

Regarding `O=[N+]([O-])c1ccc2nonc2c1Sc1nc2ccccc2[nH]1`, the Activity entry in [1], in series [4], in series [6] and in series [10] was “Not Active” each time. Further, the outcome in series [2] and in series [8] was Active. The IC50 in series [12] worked out at 3.4 µM.

Turning to `CC(C)(C)c1ccc(S(=O)(=O)Nc2ccc(O)c(Cl)c2)cc1`, the Activity result in series [1], in series [4], in series [6] and in series [10] was “Not Active” in each case. Besides, the result in [2] and in series [8] was inactive. Further, the concentration for half-maximal inhibition (IC50) in series [12] amounted to 75 µM.

For `O=[N+]([O-])c1ccc(Sc2nnnn2-c2ccccc2)c2nonc12`, the Activity entry in [1], in series [4], in [6] and in [10] was “Not Active” each time. Besides, the result in [2] and in series [8] was Active. Moreover, in series [12], the IC50 came out at 0.45 µM.

As for `Cc1ccc(Sc2cc(NS(=O)(=O)c3ccc(Cl)cc3)c3ccccc3c2O)cc1`, the Activity entry in series [1], in [4], in series [6] and in series [10] was “Not Active” throughout. The outcome in series [2] was Active. Further, the IC50 in series [12] is 2.9 µM. Also, in [8], the outcome was inactive.

For the compound `O=S(=O)(C[n+]1sc(N(c2ccccc2)c2ccccc2)nc1-c1ccccc1)c1ccccc1.[Br-]`, the Activity entry in series [1], in series [4], in series [6] and in series [10] was “Not Active” in each case. In addition, the outcome in series [2] and in [8] was inactive. In series [12], the IC50 amounted to 50 µM.

`O=C1C=CC(=O)N1c1ccc(Oc2ccccc2)cc1`: the Activity entry in series [1], in series [4], in series [6] and in [10] was “Not Active” each time. The outcome in [2] and in series [8] was Active. In series [12], the IC50 came out at 3 µM.

Regarding `O=C1C=CC(=O)N1c1cc(Cl)cc(Cl)c1`, the Activity result in series [1], in series [4], in series [6] and in series [10] was “Not Active” throughout. The outcome in series [2] and in series [8] was Active. Further, in series [12], the IC50 was 3.1 µM.

For the compound `O=C1C=CC(=O)N1c1ccc2ccccc2c1`, the Activity result in series [1], in series [4], in series [6] and in series [10] was “Not Active” throughout. For the same compound, the result in [2] and in [8] was Active. In series [12], the IC50 came out at 3.6 µM.

`O=S(=O)(C[n+]1sc(Nc2ccccc2)nc1-c1ccccc1)c1ccc2ccccc2c1.[Br-]`: the Activity entry in series [1], in series [4], in [6] and in [10] was “Not Active” each time. In addition, the outcome in [2] and in [8] was inactive. Further, the IC50 in series [12] is 28 µM.

With `COc1ccc(Nc2nc(-c3ccc(OC)cc3)[n+](CS(=O)(=O)c3ccc(C)cc3)s2)cc1.O=S(=O)([O-])O`, the Activity result in series [1], in series [4], in series [6] and in series [10] was “Not Active” throughout. Moreover, the result in series [2] and in series [8] was Active. Besides, the IC50 in series [12] turned out to be 2.7 µM.

Regarding `CC(C)c1ccc(S(=O)(=O)Nc2ccc(O)c(Sc3nc[nH]n3)c2)cc1`, the Activity result in series [1], in [4], in series [6] and in [10] was “Not Active” throughout. Also, the result in series [2] and in series [8] was inactive. Further, in series [12], the IC50 was 200 µM.

`O=C1CC(Sc2nncn2-c2ccccc2)C(=O)N1c1cc(Cl)cc(Cl)c1` (centres undefined): the Activity entry in series [1], in series [4], in series [6] and in series [10] was “Not Active” in each case. Also, the result in series [2] and in series [8] was Active. Further, the IC50 in series [12] was 16 µM.

On to `Cc1ccc(S(=O)(=O)Nc2cc(Sc3nnnn3-c3ccccc3)c(O)c3ccccc23)cc1`, for which the Activity result in series [1], in [4], in [6] and in series [10] was “Not Active” in each case. The result in series [2] and in series [8] was Active. Further, the IC50 in series [12] was found to be 8.6 µM.

In the case of `O=C1C=CC(=O)N1c1ccccc1`, the Activity result in series [1], in series [4], in [6] and in [10] was “Not Active” throughout. Also, the result in series [2] and in series [8] was Active. Also, the IC50 in series [12] was 7.6 µM.

Turning to `COc1ccc(N2C(=O)CC(Sc3n[nH]c(-c4ccc(C)cc4)n3)C2=O)cc1` (centres undefined), the Activity entry in series [1], in series [4], in series [6] and in series [10] was “Not Active” each time. Moreover, the outcome in series [2] and in series [8] was Active. Also, the half-inhibitory concentration (IC50) in [12] was determined as 10 µM.

Consider `O=S(=O)(Nc1cc(Br)c(O)c2ccccc12)c1ccc(F)cc1`, for which the Activity result in series [1], in [4], in series [6] and in series [10] was “Not Active” throughout. Moreover, the result in series [2] and in series [8] was Active. In addition, the IC50 in series [12] came to 4.4 µM.

For the compound `COc1ccc(Cc2nnc(SC3=CS(=O)(=O)c4ccccc43)o2)cc1`, the Activity result in series [1], in series [4], in series [6] and in [10] was “Not Active” each time. Besides, the result in series [2] and in [8] was Active. The IC50 in series [12] came out at 7.1 µM.
